The values below come from ChEMBL document CHEMBL3864151, “Discovery of imidazopyridazines as potent Pim-1/2 kinase inhibitors” (Bioorg Med Chem Lett, 2016).

The nature of data set [1]: Intrinsic clearance in human liver microsomes at 1 uM after 30 mins by LC-MS HRMS analysis. Type of data set: ADME. To be noted: read-out: CLH. (Microsomes from liver hold many membrane-bound enzymes, among them those of drug oxidation.)
Data set [2] can be described thus: AUC (0 to infinity) in Sprague-Dawley rat at 5 mg/kg, po. The data set is classed as ADME, organism-based. Details: dose 5 mg/kg, route oral, time infinity. Particulars: in vivo; for AUC(0-inf): Sprague-Dawley. An outline of the steps:
(§1)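 Male Sprague Dawley rats, 3 animals per dosing route, mean values. iv dose 2 mg/kg as a solution in DMSO; po dose 5 mg/kg in 1% Tween 80, 2% HPMC, 97% water/methanesulfonic acid pH 2.2.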

Data set [3] can be described thus: Volume of distribution at steady state in Sprague-Dawley rat at 2 mg/kg, iv. The data set is classed as ADME, organism-based. Particulars: in vivo, read-out: Vdss. An outline of the steps:
as §1

Data set [4] concerns the target Serine/threonine-protein kinase PIM (Homo sapiens, UniProt P11309+Q9P1W9+Q86V86). As to the kind of experiment: Inhibition of Pim1/2 in human KMS-12 cells assessed as decrease in BAD phosphorylation at Ser112 by Western blot method. The data set is classed as cell-based.
Data set [5] can be described thus: Mean residence time in Sprague-Dawley rat at 2 mg/kg, iv. Type of data set: ADME, organism-based. To be noted: in vivo. The procedure, abridged: as §1
Data set [6] has as its target Serine/threonine-protein kinase pim-1 (Homo sapiens, UniProt P11309). Briefly: Inhibition of recombinant Pim1 (unknown origin) by electrochemiluminescence assay.
Data set [7] is described as follows: Oral bioavailability in Sprague-Dawley rat at 5 mg/kg. The data set is classed as ADME, organism-based. To be noted: in vivo; for bioavailability: Sprague-Dawley. The procedure, abridged:
as §1

Data set [8] in a line: Clearance in Sprague-Dawley rat at 2 mg/kg, iv. The data set is classed as ADME, organism-based. Particulars: in vivo; for clearance: Sprague-Dawley. An outline of the steps:
as §1

Data set [9] is described as follows: Clearance in Sprague-Dawley rat at 2 mg/kg, iv relative to liver blood flow. Type of data set: ADME, organism-based. Particulars: in vivo. An outline of the steps:
as §1

A short description of data set [10]: Intrinsic clearance in rat liver microsomes at 1 uM after 30 mins by LC-MS HRMS analysis. The data set is classed as ADME. To be noted: read-out: CLH.
In data set [11] the target is Serine/threonine-protein kinase pim-2 (Homo sapiens, UniProt Q9P1W9). As to the kind of experiment: Inhibition of recombinant Pim2 (unknown origin) by electrochemiluminescence assay.
The target in data set [12] is Voltage-gated inwardly rectifying potassium channel KCNH2 (Homo sapiens, UniProt Q12809). Briefly: Inhibition of radiolabeled dofetilide binding to human ERG expressed in HEK293 cells.
Chain of Voltage-gated inwardly rectifying potassium channel KCNH2 (Q12809 whole entry): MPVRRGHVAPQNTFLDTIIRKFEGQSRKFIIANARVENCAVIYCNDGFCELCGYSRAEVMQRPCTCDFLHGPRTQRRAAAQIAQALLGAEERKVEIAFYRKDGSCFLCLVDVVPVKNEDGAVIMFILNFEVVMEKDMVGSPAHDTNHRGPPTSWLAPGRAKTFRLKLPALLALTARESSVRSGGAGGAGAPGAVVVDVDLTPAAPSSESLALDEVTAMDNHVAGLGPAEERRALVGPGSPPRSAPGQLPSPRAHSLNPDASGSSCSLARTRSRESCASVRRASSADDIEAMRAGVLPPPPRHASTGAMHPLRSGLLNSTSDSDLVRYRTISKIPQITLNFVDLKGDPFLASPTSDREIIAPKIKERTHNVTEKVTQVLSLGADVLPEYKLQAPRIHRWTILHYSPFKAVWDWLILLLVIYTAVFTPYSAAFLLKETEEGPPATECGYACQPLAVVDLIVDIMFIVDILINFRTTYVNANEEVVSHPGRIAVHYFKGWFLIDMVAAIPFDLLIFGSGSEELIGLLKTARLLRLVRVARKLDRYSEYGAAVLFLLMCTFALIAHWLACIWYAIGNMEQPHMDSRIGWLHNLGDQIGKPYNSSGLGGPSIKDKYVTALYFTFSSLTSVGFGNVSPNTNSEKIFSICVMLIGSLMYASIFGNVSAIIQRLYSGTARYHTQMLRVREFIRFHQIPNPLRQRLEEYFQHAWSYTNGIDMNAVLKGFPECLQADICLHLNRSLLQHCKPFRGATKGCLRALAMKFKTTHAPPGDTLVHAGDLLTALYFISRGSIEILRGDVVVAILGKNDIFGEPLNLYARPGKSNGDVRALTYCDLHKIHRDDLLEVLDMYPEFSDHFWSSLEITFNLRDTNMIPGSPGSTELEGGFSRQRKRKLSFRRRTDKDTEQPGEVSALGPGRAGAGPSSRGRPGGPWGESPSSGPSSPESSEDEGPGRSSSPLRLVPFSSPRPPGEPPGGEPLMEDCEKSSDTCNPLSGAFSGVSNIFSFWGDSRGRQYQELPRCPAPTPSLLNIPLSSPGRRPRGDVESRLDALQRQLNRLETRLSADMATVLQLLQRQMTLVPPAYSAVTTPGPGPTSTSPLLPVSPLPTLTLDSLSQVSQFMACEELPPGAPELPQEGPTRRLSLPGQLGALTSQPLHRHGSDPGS

Chain of Serine/threonine-protein kinase pim-1 (P11309 whole entry): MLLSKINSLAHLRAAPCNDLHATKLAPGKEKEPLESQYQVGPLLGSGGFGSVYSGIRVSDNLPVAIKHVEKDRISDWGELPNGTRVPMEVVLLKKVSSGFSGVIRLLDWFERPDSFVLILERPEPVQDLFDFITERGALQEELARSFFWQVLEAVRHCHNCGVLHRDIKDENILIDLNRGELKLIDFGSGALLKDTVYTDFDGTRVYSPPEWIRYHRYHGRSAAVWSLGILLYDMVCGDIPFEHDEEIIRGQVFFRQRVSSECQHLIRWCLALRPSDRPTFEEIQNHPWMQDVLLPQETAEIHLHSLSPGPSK
Chain of Serine/threonine-protein kinase pim-2 (Q9P1W9 whole entry): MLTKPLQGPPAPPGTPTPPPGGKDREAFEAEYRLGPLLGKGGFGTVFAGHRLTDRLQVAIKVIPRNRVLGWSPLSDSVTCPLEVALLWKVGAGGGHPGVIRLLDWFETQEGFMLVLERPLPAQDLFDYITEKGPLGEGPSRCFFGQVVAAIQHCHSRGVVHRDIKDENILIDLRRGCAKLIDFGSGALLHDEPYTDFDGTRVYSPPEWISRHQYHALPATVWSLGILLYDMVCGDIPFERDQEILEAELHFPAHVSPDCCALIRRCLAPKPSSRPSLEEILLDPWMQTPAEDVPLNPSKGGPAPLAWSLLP

In general, AUC refers to the area under the concentration-time curve, a measure of exposure. A higher AUC goes with more exposure. A word on the IC50: it is the point on the concentration scale where inhibition reaches its midpoint. One may read the MRT as a mean duration of stay, worked out from the concentration-time curve. As to `N[C@H]1CCCN(c2ccncc2Nc2ncc3ccc(-c4c(F)cccc4F)nn23)C1`, the figures for the microsomal CLint at 1 µM in data set [1] and in data set [10] were 66 µL/min/mg and 130 µL/min/mg, respectively. Besides, in data set [2], the area under the curve (AUC) is 3.7 µM·h. For the same compound, the Vd in data set [3] came to 7.9 L/kg. Also, the IC50 in [4] is 403 nM; in [6], 0.07 to 0.1 nM. The compound further had an MRT in data set [5] of 5.6 h. In [7], this compound returned an F of 16%. Moreover, the results for the CL in data set [8] and in data set [9] were 23.3 mL/min/kg and 40%, respectively.

For the compound `N[C@H]1CCCN(c2ccncc2Nc2ncc3ccc(Cl)nn23)C1`, the microsomal CLint at 1 µM in data set [1] was 18 µL/min/mg; in data set [10], 27 µL/min/mg.

Regarding `N[C@@H]1CN(c2ccncc2Nc2ncc3ccc(-c4c(F)cccc4F)nn23)CC[C@H]1F`, the microsomal CLint at 1 µM in [1] was 443 µL/min/mg; in [10], more than 399 µL/min/mg.

As for `N[C@H]1CCCN(c2cnccc2Nc2ncc3ccc(-c4c(F)cccc4F)nn23)C1`, the microsomal CLint at 1 µM was 67 µL/min/mg in data set [1] and 61 µL/min/mg in data set [10].

`N[C@H]1CCCN(c2ccncc2Nc2ncc3ccc(-c4ccccc4F)nn23)C1`: the results for the half-maximal inhibitory concentration (IC50) in data set [11], in [4] and in [6] were 1.6 nM, 1536 nM and 0.23 nM, respectively. Moreover, the microsomal CLint at 1 µM in data set [1] was 48 µL/min/mg; in data set [10], 120 µL/min/mg.

Take `N[C@H]1CCCN(c2ccncc2Nc2ncc3ccc(-c4ccc(F)cc4F)nn23)C1`: the 50% inhibitory concentration (IC50) in [11] amounted to 3.1 nM; in data set [4], 1761 nM; in data set [6], 0.38 nM. Further, the microsomal CLint at 1 µM in data set [1] turned out to be 31 µL/min/mg; in [10], 132 µL/min/mg.

With `N[C@H]1CCCN(c2ccncc2Nc2ncc3ccc(-c4cccnc4F)nn23)C1`, the results for the microsomal CLint at 1 µM in [1] and in data set [10] were 34 µL/min/mg and 39 µL/min/mg, respectively. In addition, the half-maximal inhibitory concentration (IC50) came out at 6599 nM in data set [4] and 0.23 nM in data set [6].

Consider `N[C@H]1CCCN(c2ccncc2Nc2ncc3ccc(-c4nccs4)nn23)C1`, for which the IC50 in [11] amounted to 2.9 nM; in [4], 602 nM. In addition, the microsomal CLint at 1 µM in data set [1] is 27 µL/min/mg; in data set [10], 54 µL/min/mg.

For `C[C@]1(N)CCCN(c2ccncc2Nc2ncc3ccc(-c4c(F)cccc4F)nn23)C1` (racemic), the microsomal CLint at 1 µM in [1] was determined as 91 µL/min/mg; in data set [10], 311 µL/min/mg.

For the compound `N[C@H]1CCCN(c2ccncc2Nc2ncc3ccc(-c4ccccn4)nn23)C1`, the microsomal CLint at 1 µM in data set [1] and in [10] was less than 10 µL/min/mg in each case. Also, the IC50 in [4] was found to be 1760 nM.

The AUC(0-inf) is the area under the concentration-time curve extrapolated to infinity. Higher therefore signals more exposure. What is called clearance is a measure of how efficiently the substance is removed, as volume per time. Read a high clearance as efficient removal. In the case of `N[C@H]1CCCN(c2ccncc2Nc2ncc3ccc(-c4ncccc4F)nn23)C1`, the microsomal CLint at 1 µM in data set [1] was determined as 36 µL/min/mg; in [10] it was 40 µL/min/mg. The AUC(0-inf) in data set [2] stood at 7.3 µM·h. The Vd in [3] turned out to be 3.3 L/kg. In data set [5], this compound came in with a mean residence time MRT of 4.1 h. In data set [7], the bioavailability is 28%. Moreover, the clearance in [8] was 11.7 mL/min/kg. The same compound displayed a CL in data set [9] of 21%.

In the case of `C[C@H]1CC[C@H](N)CN1c1ccncc1Nc1ncc2ccc(-c3c(F)cccc3F)nn12`, the results for the microsomal CLint at 1 µM in data set [1] and in data set [10] were 80 µL/min/mg and 477 µL/min/mg, respectively.

Turning to `N[C@H]1CCCN(c2ccncc2Nc2ncc3ccc(-c4ccc(Cl)cc4Cl)nn23)C1`, the microsomal CLint at 1 µM was 100 µL/min/mg in data set [1] and 260 µL/min/mg in data set [10]. The IC50 in data set [4] amounted to 5007 nM; in [6], 1.8 nM.

For the compound `N[C@H]1CCCN(c2ccccc2Nc2ncc3ccc(-c4c(F)cccc4F)nn23)C1`, the microsomal CLint at 1 µM in data set [1] worked out at 82 µL/min/mg; in [10], 63 µL/min/mg. Also, the half-inhibitory concentration (IC50) in data set [4] was 3440 nM.

With `N[C@H]1CCCN(c2ncncc2Nc2ncc3ccc(-c4c(F)cccc4F)nn23)C1`, the microsomal CLint at 1 µM in data set [1] came to 28 µL/min/mg; in data set [10] it was 110 µL/min/mg. Further, in data set [4], the IC50 was more than 15800 nM.

Consider `CN[C@H]1CCCN(c2ccncc2Nc2ncc3ccc(-c4c(F)cccc4F)nn23)C1`, for which the microsomal CLint at 1 µM in [1] turned out to be 66 µL/min/mg; in [10] it was 185 µL/min/mg.

Turning to `C[C@@H]1CC[C@H](N)CN1c1ccncc1Nc1ncc2ccc(-c3cccc(F)n3)nn12`, the results for the microsomal CLint at 1 µM in data set [1] and in data set [10] were 71 µL/min/mg and 194 µL/min/mg, respectively.

With `C[C@@H]1[C@@H](N)CCCN1c1ccncc1Nc1ncc2ccc(-c3c(F)cccc3F)nn12`, the microsomal CLint at 1 µM was 79 µL/min/mg in [1] and 344 µL/min/mg in [10].

As to `C[C@@H]1C[C@H](N)CN(c2ccncc2Nc2ncc3ccc(-c4ncccc4F)nn23)C1`, the microsomal CLint at 1 µM was 33 µL/min/mg in data set [1] and 91 µL/min/mg in [10]. In data set [2], this compound displayed an area under the curve AUC(0-inf) of 3.2 µM·h. Also, in data set [3], the Vd came to 6.7 L/kg. The compound also came in with a mean residence time MRT in data set [5] of 4.3 h. For the same compound, the bioavailability in [7] is 60%. This compound also had a clearance in data set [8] of 26.7 mL/min/kg.

On to `Fc1cccc(F)c1-c1ccc2cnc(Nc3cnccc3N3CCCCC3)n2n1`, for which the microsomal CLint at 1 µM in data set [1] is 399 µL/min/mg; in data set [10], more than 399 µL/min/mg.

In the case of `N[C@H]1CCCN(c2sncc2Nc2ncc3ccc(-c4c(F)cccc4F)nn23)C1`, the IC50 in [11] turned out to be 148 nM; in data set [6] it was 56 nM. Besides, the microsomal CLint at 1 µM in data set [1] is 28 µL/min/mg; in [10] it was 167 µL/min/mg.

For `N[C@H]1C[C@@H](F)CN(c2ccncc2Nc2ncc3ccc(-c4c(F)cccc4F)nn23)C1`, the microsomal CLint at 1 µM in data set [1] is 51 µL/min/mg; in data set [10], 143 µL/min/mg. The results for the IC50 in data set [4] and in data set [6] were 983 nM and 0.78 nM, respectively.

Regarding `C[C@@H]1CCN(c2ccncc2Nc2ncc3ccc(-c4c(F)cccc4F)nn23)C[C@H]1N`, the figures for the IC50 in data set [11], in data set [4] and in data set [6] were 0.18 nM, 212 nM and 0.035 nM, respectively. The microsomal CLint at 1 µM in data set [1] is 71 µL/min/mg; in data set [10], 219 µL/min/mg.

Take `C[C@H]1[C@@H](N)CCCN1c1ccncc1Nc1ncc2ccc(-c3c(F)cccc3F)nn12`: the microsomal CLint at 1 µM in data set [10] amounted to 312 µL/min/mg.

Regarding `N[C@H]1CCCN(c2ccnc(NC(=O)c3c[nH]c4ccc(-c5ccccc5F)nc34)c2)C1`, the 50% inhibitory concentration (IC50) came out at 314 nM in data set [11] and 65 nM in data set [6].

Regarding `N[C@H]1CCC[C@@H](c2ccncc2Nc2ncc3ccc(-c4c(F)cccc4F)nn23)C1` (racemic), the figures for the microsomal CLint at 1 µM in [1] and in data set [10] were less than 10 µL/min/mg and 106 µL/min/mg, respectively. In addition, the IC50 amounted to 5120 nM in [4] and 3.7 nM in data set [6].

For `C[C@H]1C[C@H](N)CN(c2ccncc2Nc2ncc3ccc(-c4c(F)cccc4F)nn23)C1`, the microsomal CLint at 1 µM in data set [1] was 111 µL/min/mg; in data set [10], 347 µL/min/mg.

Turning to `O[C@H]1CCCN(c2ccncc2Nc2ncc3ccc(-c4c(F)cccc4F)nn23)C1`, the microsomal CLint at 1 µM in [1] is 472 µL/min/mg; in data set [10] it was more than 399 µL/min/mg. The 50% inhibitory concentration (IC50) in data set [4] was 4807 nM; in [6], 2.9 nM.

For the compound `N[C@H]1CCN(c2ccncc2Nc2ncc3ccc(-c4c(F)cccc4F)nn23)C1`, the microsomal CLint at 1 µM in [1] was 15 µL/min/mg; in data set [10] it was less than 14 µL/min/mg.

Turning to `N[C@H]1CCCN(c2ccncc2Nc2ncc3ccc(-c4ccccc4Cl)nn23)C1`, the values for the IC50 in data set [11] and in data set [4] were 3.4 nM and 2668 nM, respectively. Besides, the figures for the microsomal CLint at 1 µM in data set [1] and in data set [10] were 90 µL/min/mg and 122 µL/min/mg, respectively.

On to `N[C@@H]1CCCN(c2ccncc2Nc2ncc3ccc(-c4c(F)cccc4F)nn23)C1`, for which the microsomal CLint at 1 µM stood at 90 µL/min/mg in data set [1] and 280 µL/min/mg in data set [10].

For `C[C@H]1CCN(c2ccncc2Nc2ncc3ccc(-c4c(F)cccc4F)nn23)C[C@H]1N`, the microsomal CLint at 1 µM in data set [1] was 130 µL/min/mg; in [10], more than 399 µL/min/mg. For the same compound, the half-inhibitory concentration (IC50) in data set [4] was 2982 nM; in [6] it was 0.26 nM.

In data set [12], `C[C@@H]1CC[C@H](N)CN1c1ccncc1Nc1ncc2ccc(-c3c(F)cccc3F)nn12` gave an IC50 of 19700 nM. The results for the microsomal CLint at 1 µM in data set [1] and in [10] were 203 µL/min/mg and more than 399 µL/min/mg, respectively. In data set [2], this compound registered an AUC(0-inf) of 3.3 µM·h. The Vd in data set [3] was determined as 21.7 L/kg. In data set [5], this compound registered an MRT of 4 h. The bioavailability in data set [7] was found to be 141%. The clearance in [8] was 91.7 mL/min/kg.
